Bioassay records: PubChem BioAssay, Johns Hopkins Ion Channel Center
An excerpt weighted towards active compounds, which were near 3.7% of everything screened.
KCNQ1 block: inhibitors of human KCNQ1 potassium channel | B-score at 10 µM | actives 1.3% (n = 310,000) | CHO-K1 KCNQ1, FluxOR thallium flux fluorescence; hits give high values | AID 2642 | P51787;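 active means compounds whose thallium flux B-score, printed positive for inhibition, exceeds three library SD while starting fluorescence stays within three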;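 further: channel opened by potassium depolarization with thallium stimulus after 20 min compound exposure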
KCNQ1 pot: potentiates or activates the human KCNQ1 potassium channel; P51787; CHO-K1 KCNQ1, thallium flux FluxOR fluorescence; hits give high values; B-score at 10 µM; actives 0.35% (n = 310,000); AID 2648;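 active means fluorescence ratio B-score, a plate-corrected score, at least three library SD, with initial intensity B-score within 5 SD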
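System: CHO-K1 cells stably expressing KCNQ1 / Medium: assay buffer for compound exposure, DMSO matched across wells / Reagent: thallium- and potassium-containing depolarizing buffer / Compound: one concentration, matched DMSO / Incubation: 20 min compound pretreatment at room temperature / Measured by: kinetic FluxOR fluorescence, 10 s baseline plus 110 s post-stimulus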
KCNK3 block: human KCNK3 channel inhibition, primary screen. O14649. CHO-KCNK3 thallium flux, FluxOR fluorescence; hits give low values. B-score at 10 µM. actives 0.84% (n = 340,000);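 active means B-score under library mean minus 4 SD, starting fluorescence ratio at most library mean plus 5 SD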;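 further: more negative B-score means stronger inhibition of thallium flux through KCNK3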
Kir21 inh: Kir2.1 (mouse) channel inhibition | P35561 | HEK293-Kir2.1, FluxOR thallium flux fluorescence; hits give low values | B-score at 10 µM | actives 0.85% (n = 310,000);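 active means fluorescence ratio B-score at or below minus 3 SD of library scores, with starting-brightness B-score within 2 SD, cut at about -4.2 in these data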;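 further: channel flux triggered by added potassium and thallium sulfate stimulus; B-score of peak minus minimum fluorescence over baseline after thallium stimulus; more negative B-score means stronger Kir2.1 block with less thallium influx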
hERG rescue: shields human hERG channel from block by proarrhythmic agents. actives 0.51% (n = 310,000). Q12809. CHO-hERG, FluxOR thallium flux, dofetilide IC70 present. activation (rescue from dofetilide block), less the hit threshold, % at 10 µM;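 active means activation above the mean of controls blocked by dofetilide plus 5 SD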;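 further: thallium influx through hERG after potassium depolarization seen as dye fluorescence rise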
KCNK9 inh: blocks the human KCNK9 two-pore domain potassium channel. Q9NPC2. HEK293 KCNK9, FluxOR thallium flux fluorescence; hits give low values. B-score at 10 µM. actives 1.2% (n = 310,000);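 active means ratio B-score over 3 SD below the library mean, with starting fluorescence within 5 SD of its mean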;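 further: negative B-score means less thallium flux so channel inhibition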
Target sequence (Q9NPC2 whole entry, looked up, the tested form may be a part): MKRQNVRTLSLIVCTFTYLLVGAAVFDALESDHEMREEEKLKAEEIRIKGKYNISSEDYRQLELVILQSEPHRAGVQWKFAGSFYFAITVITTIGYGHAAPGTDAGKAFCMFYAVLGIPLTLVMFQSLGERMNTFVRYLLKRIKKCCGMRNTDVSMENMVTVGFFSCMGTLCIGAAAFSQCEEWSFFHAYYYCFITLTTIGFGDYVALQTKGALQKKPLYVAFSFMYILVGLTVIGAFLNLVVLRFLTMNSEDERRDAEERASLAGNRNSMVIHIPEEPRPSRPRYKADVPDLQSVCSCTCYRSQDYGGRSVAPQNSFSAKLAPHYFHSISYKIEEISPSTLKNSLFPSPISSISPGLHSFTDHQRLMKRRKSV
KCNQ1 inh valid: human KCNQ1 channel inhibition, validation assay. shares compounds with KCNQ1 block. inhibition, % at 10 µM. actives 93% (n = 1,600). KCNQ1 cell line, FluxOR thallium flux fluorescence;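 active means primary screen active, with duplicate mean exceeding buffer control mean plus 3 SD of buffer wells, cut at about 28% in these data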;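 further: 0% = buffer control ratio and 100% = XE991 inhibitor control ratio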
CHO Tl flux: KCNQ1 inhibitor counter-screen hit in parental CHO cells; shares compounds with KCNQ1 block; parental CHO-K1, FluxOR thallium flux fluorescence ratio; hits give low values; zero means no signal rise above baseline; fluorescence ratio (Tl flux) at 10 µM; actives 21% (n = 1,600);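 active means mean of duplicate thallium-flux fluorescence ratios in parental host cells more than 5 SD below the buffer control mean, cut at about 0.38 in these data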;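 further: ratio is peak minus minimum fluorescence divided by baseline fluorescence; actives read low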
KCNQ1 APC inh: confirmation of human KCNQ1 potassium channel inhibitors by electrophysiology. shares compounds with KCNQ1 block. KCNQ1-CHO cells, automated patch clamp current. calls only at 10 µM. actives 20% (n = 490);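 active means KCNQ1 current drop exceeding 3 SD of negative control wells, seen in both duplicate runs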;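 further: steady state current during a 2 s step from -80 to +40 mV; negative values mean current inhibition and positive values mean potentiation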
KCNQ2 spec: selectivity of KCNQ1 inhibitors: inhibition of rat KCNQ2 channel | KCNQ2 cells, FluxOR thallium flux fluorescence | inhibition, % at 10 µM | shares compounds with KCNQ1 block | actives 71% (n = 1,600);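 active means mean percent inhibition of the KCNQ2 thallium signal more than 5 SD above the buffer-only control wells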;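 further: KCNQ2 expressed in CHO cells; 0% = buffer control wells and 100% = XE-991 inhibitor control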
KCNQ1 KCNE1 spec: selectivity of KCNQ1 inhibitors: inhibition of human KCNQ1/KCNE1 channel. AID 652147. actives 77% (n = 1,600). shares compounds with KCNQ1 block. inhibition, % at 10 µM. KCNQ1/KCNE1 cells, FluxOR thallium flux fluorescence;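 active means mean percent inhibition of duplicate wells above the buffer-only control mean plus 3 SD of those controls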;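 further: 0% = buffer only wells and 100% = XE-991 inhibitor control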
* hit, by the source's call; i = inactive; · = not tested or not shown; + = active, no number.

SMILES	KCNQ1 block	KCNQ1 pot	KCNK3 block	Kir21 inh	hERG rescue	KCNK9 inh	KCNQ1 inh valid	CHO Tl flux	KCNQ2 spec	KCNQ1 KCNE1 spec	others
CCCCNC(=O)c1sc(=S)n2c1[nH]c(=O)c1ccccc12	i	i	i	-2.08	-30.9	i	·	·	·	·
Cc1noc(C)c1NC(=O)N(C)C[C@H]1Oc2c(NC(=O)Nc3ccc4c(c3)OCO4)cccc2C(=O)N([C@H](C)CO)C[C@@H]1C	·	·	i	·	·	·	·	·	·	·
Cc1nn(C)c(C)c1NC(=O)Nc1ccc(Cl)c(Cl)c1	6*	i	i	0.07	-20.9	i	77.0*	0.464	i	76.0%*
Cc1cccc(C)c1OCc1cc(C(=O)N2CCC(c3ccncc3)CC2)no1	7*	i	i	-0.01	-22.4	i	113.0*	0.524	69.0%*	35.0%*	KCNQ1 APC inh=i
CC(=O)Nc1cc2c(cc1Br)OCCO2	i	i	i	-0.33	-4.5	i	·	·	·	·
CNC(=O)CSCc1cnn(-c2ccccc2)c1-n1cccc1	i	i	i	-0.6	-4.9	i	·	·	·	·
COc1ccc(Nc2nc(-c3ccccc3)nc3ccccc23)c(OC)c1	11*	i	i	-0.02	-7.7	i	+	0.409	108.3%*	i	KCNQ1 APC inh=i
CN1c2ccccc2C(C)(C)C12C=Cc1cc(O)ccc1O2 (stereo unspecified)	9*	i	i	-2.99	-22.5	i	131.5*	0.358*	128.3%*	168.5%*
CCc1cc(C(=O)N2CCN(c3ccccn3)CC2)sc1C	i	i	i	1.58	-19.6	i	·	·	·	·
Cc1cccc(C)c1OCc1cc(C(=O)N2CCC(c3ccccc3)CC2)no1	9*	i	i	-1.47	-10.4	i	119.0*	0.398	110.3%*	168.0%*	KCNQ1 APC inh=i
COc1ccc([N+](=O)[O-])cc1NC(=O)C(C)Sc1ccccc1 (stereo unspecified)	i	i	i	-0.09	-5.9	i	·	·	·	·
CCOC(=O)c1cnc2ccc(OCC)cc2c1N1CCN(c2ccccc2OC)CC1	11*	i	i	0.1	-15.8	i	130.5*	0.335*	141.3%*	181.5%*
O=C(CCSc1ccccc1)N1CCN(c2ccccc2)CC1	7*	i	i	2.37	-11.6	i	26.5*	0.474	i	64.0%*
CCOC(=O)c1cn[nH]c1NC(=S)Nc1ccc(Cl)cc1	13*	i	i	-0.3	-12.9	i	77.5*	0.551	75.7%*	54.0%*
COc1ccc(CC(=O)OCC(=O)Nc2c(C)n(C)n(-c3ccccc3)c2=O)cc1OC	·	·	i	·	·	·	·	·	·	·
CCc1c(C#N)c(SCCC(=O)Nc2cccc(OC)c2)nc2c1C(=O)CC(C)(C)C2	7*	i	i	-1	-17.3	i	108.0*	0.429	99.0%*	129.0%*	KCNQ1 APC inh=i
O=C(COC(=O)[C@@H]1CC(O)CN1S(=O)(=O)c1ccc2c(c1)OCCO2)Nc1cc(F)ccc1F (stereo partly specified)	·	·	i	·	·	·	·	·	·	·
CCCn1c2c(c(O)c(C(=O)Nc3ccc(OC)cc3)c1=O)CCCC2	7*	i	i	0.11	-8.2	i	94.0*	0.435	77.7%*	104.0%*	KCNQ1 APC inh=i
COc1ccc(C[C@H]2CN3C(=NC[C@@H]3Cc3ccc(O)cc3)N2CCNC(=O)c2ccc(C)c(Br)c2)cc1	i	i	i	-3.93	-21.1	i	·	·	·	·
